Assay results taken from ChEMBL document CHEMBL2150929, “Lipidated peptidomimetics with improved antimicrobial activity” (ACS Med Chem Lett, 2012).
In brackets after ≈: the same amount, converted by molar mass. Activity calls are given as the source filed them. No cut-off for these calls is given here.

How the values were obtained:
[1] = Toxicity in RBC assessed as hemolysis; assay type: cell-based, Erythrocyte; details: for HC10: erythrocyte; for HC50: red blood cells (RBC)
Procedure, shortened: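 Hemolysis of red blood cells measured over a concentration range. H10 and H50 are the concentrations giving 10% and 50% hemolysis.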

Bacillus subtilis = assay: Antimicrobial activity against Bacillus subtilis BR151 after 24 hrs by broth micro-dilution method; assay type: functional; details: BR151, 24 h
Staphylococcus aureus = assay: Antimicrobial activity against methicillin-resistant Staphylococcus aureus ATCC 33592 after 24 hrs by broth micro-dilution method; assay type: functional; details: ATCC 33592, 24 h
Procedure, shortened: (§1)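 MIC read as the lowest concentration giving complete inhibition of bacterial growth after 24 h of incubation. Pexiganan and a linear α-AApeptide were run alongside as positive controls.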

Enterococcus faecalis = assay: Antimicrobial activity against Vancomycin-resistant Enterococcus faecalis ATCC 700802 after 24 hrs by broth micro-dilution method; assay type: functional; details: ATCC 700802, 24 h; procedure, shortened: as §1
[2] = tested on: Staphylococcus epidermidis; assay: Antimicrobial activity against methicillin-resistant Staphylococcus epidermidis RP62A after 24 hrs by broth micro-dilution method; assay type: functional; procedure, shortened: as §1
Escherichia coli [3] = assay: Antimicrobial activity against Escherichia coli JM109 after 24 hrs by broth micro-dilution method; assay type: functional; details: JM109, 24 h
Klebsiella pneumoniae = assay: Antimicrobial activity against Klebsiella pneumoniae ATCC 13383 after 24 hrs by broth micro-dilution method; assay type: functional; details: ATCC 13383, 24 h
Pseudomonas aeruginosa = assay: Antimicrobial activity against Pseudomonas aeruginosa ATCC 27853 after 24 hrs by broth micro-dilution method; assay type: functional; details: ATCC 27853, 24 h
Candida albicans = assay: Antimicrobial activity against Candida albicans ATCC 10231 after 48 hrs by broth micro-dilution method; assay type: functional; details: ATCC 10231, 48 h
Escherichia coli [4] = assay: Induction of membrane disruption in Escherichia coli JM109 at 10 ug/ml after 2 hrs by Propidium iodide-staining based fluorescence microscopy; assay type: functional, organism-based
Procedure, shortened: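 E. coli exposed to 10 μg/mL for 2 h, then stained with DAPI, which labels all cells, and propidium iodide, which enters cells with damaged membranes. Red PI fluorescence imaged by fluorescence microscopy against untreated controls.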

| Compound | HC10 [1] [µg/mL] | HC50 [1] [µg/mL] | MIC (Bacillus subtilis) [µg/mL] | MIC (Staphylococcus aureus) [µg/mL] | MIC (Enterococcus faecalis) [µg/mL] | MIC [2] [µg/mL] | MIC (Escherichia coli [3]) [µg/mL] | MIC (Klebsiella pneumoniae) [µg/mL] | MIC (Pseudomonas aeruginosa) [µg/mL] | MIC (Candida albicans) [µg/mL] | Activity (Escherichia coli [4]) |
| --- | --- | --- | --- | --- | --- | --- | --- | --- | --- | --- | --- |
| CCCCCCCCCCCCCCCC(=O)NCCN(C(=O)CCC(C)C)[C@@H](CCCCN)C(=O)NCCN(C(=O)CCC(C)C)[C@@H](CCCCN)C(N)=O | > 500 | > 500 | 2 (≈ 2.52 µM) | 5 (≈ 6.3 µM) | 1 (≈ 1.26 µM) | 10 (≈ 12.6 µM) | > 50 | > 50 | > 50 | 2 (≈ 2.52 µM) | – |
| CCCCCCCCCCCCCCCC(=O)NCCN(C(=O)CCc1ccccc1)[C@@H](CCCCN)C(=O)NCCN(C(=O)CCc1ccccc1)[C@@H](CCCCN)C(N)=O | > 500 | > 500 | 4 (≈ 4.64 µM) | 8 (≈ 9.28 µM) | 3 (≈ 3.48 µM) | 15 (≈ 17.4 µM) | > 50 | > 50 | > 50 | 2 (≈ 2.32 µM) | – |
| CCCCCCCCCCCCCCCC(=O)NCCN(C(=O)CCCN)[C@@H](Cc1ccccc1)C(=O)NCCN(C(=O)CCCN)[C@@H](Cc1ccccc1)C(=O)NCCN(C(=O)CCCN)[C@@H](Cc1ccccc1)C(=O)NCCN(C(=O)CCCN)[C@@H](Cc1ccccc1)C(=O)NCCN(C(=O)CCCN)[C@@H](Cc1ccccc1)C(N)=O | 20 | 250 | 4 (≈ 2.45 µM) | 8 (≈ 4.9 µM) | 4 (≈ 2.45 µM) | 10 (≈ 6.13 µM) | 4 (≈ 2.45 µM) | 8 (≈ 4.9 µM) | 12 (≈ 7.35 µM) | 4 (≈ 2.45 µM) | Active |
| H-GIGKFLKKAKKFGKAFVKILKK-NH2 [PEXIGANAN] | 181 | 495 | 4 | 16 | 32 | 8 | 8 | 8 | 8 | 124 | – |
| CCCCCCCCCCCCCCCC(=O)NCCN(C(=O)CCc1ccccc1)[C@@H](CCCCN)C(=O)NCCN(C(=O)CCc1ccccc1)[C@@H](CCCCN)C(=O)NCCN(C(=O)CCc1ccccc1)[C@@H](CCCCN)C(N)=O | 15 | 150 | 2 (≈ 1.72 µM) | 8 (≈ 6.86 µM) | 10 (≈ 8.58 µM) | 20 (≈ 17.2 µM) | > 50 | > 50 | > 50 | > 50 | – |
| CCCCCCCCCCCCCCCC(=O)NCCN(C(=O)CCCN)[C@@H](Cc1ccccc1)C(=O)NCCN(C(=O)CCCN)[C@@H](Cc1ccccc1)C(=O)NCCN(C(=O)CCCN)[C@@H](Cc1ccccc1)C(N)=O | 50 | 300 | 2 (≈ 1.85 µM) | 4 (≈ 3.7 µM) | 4 (≈ 3.7 µM) | 8 (≈ 7.4 µM) | 8 (≈ 7.4 µM) | > 50 | 20 (≈ 18.5 µM) | 3 (≈ 2.77 µM) | – |
| CCCCCCCCCCCCCCCC(=O)NCCN(C(C)=O)[C@@H](C)C(=O)NCCN(C(C)=O)[C@@H](C)C(=O)NCCN(C(=O)CCCN)[C@@H](Cc1ccccc1)C(=O)NCCN(C(=O)CCCN)[C@@H](Cc1ccccc1)C(=O)NCCN(C(=O)CCCN)[C@@H](Cc1ccccc1)C(N)=O | 40 | 400 | 2 (≈ 1.43 µM) | 4 (≈ 2.87 µM) | 4 (≈ 2.87 µM) | 4 (≈ 2.87 µM) | 30 (≈ 21.5 µM) | 8 (≈ 5.74 µM) | 8 (≈ 5.74 µM) | 20 (≈ 14.3 µM) | – |
| CCCCCCCCCCCCCCCC(=O)NCCN(C(C)=O)[C@@H](C)C(=O)NCCN(C(C)=O)[C@@H](C)C(=O)NCCN(C(=O)CCCN)[C@@H](CCCCN)C(=O)NCCN(C(=O)CCCN)[C@@H](CCCCN)C(=O)NCCN(C(=O)CCCN)[C@@H](CCCCN)C(N)=O | 100 | > 500 | 4 (≈ 2.99 µM) | 8 (≈ 5.98 µM) | 20 (≈ 15 µM) | 10 (≈ 7.48 µM) | 4 (≈ 2.99 µM) | 20 (≈ 15 µM) | 10 (≈ 7.48 µM) | 10 (≈ 7.48 µM) | – |
